Data as given in ChEMBL document CHEMBL1129341, “New neplanocin analogues. 6. Synthesis and potent antiviral activity of 6'-homoneplanocin A1” (J Med Chem, 1996).
Values after ≈ are worked out from the molar mass of the structure shown.

Experiments:
Vero [1] = test: Inhibitory activity against virus plaque formation (PV-3) in Vero cells; assay type: functional, cell-based; conditions: Chlorocebus sabaeus
Outline: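 Poliovirus type 3 in Vero cells. IC50 is the concentration that reduces virus plaque formation by 50%.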

Vero [2] = test: Cytotoxic activity towards viable cells in Vero cells; assay type: functional; conditions: Chlorocebus sabaeus
Outline: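 Vero cells. CC50 is the concentration that reduces the number of viable cells by 50%.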

Vero [3] = test: Inhibitory activity against virus-induced cytopathogenicity (VSV)in Vero cells; assay type: functional, cell-based; conditions: Chlorocebus sabaeus
Outline: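 Vesicular stomatitis virus in Vero cells. IC50 is the concentration that reduces virus-induced cytopathogenicity by 50%.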

Vero [4] = test: Cytotoxic activity against Sindbis virus in Vero Cells; assay type: functional; conditions: Chlorocebus sabaeus
HEL [5] = test: Cytotoxic activity against HCMV(Davis) virus in HEL Cells; assay type: functional; conditions: Homo sapiens
HeLa [6] = test: Cytotoxic activity against Polio-1 virus in HeLa Cells; assay type: functional; conditions: Homo sapiens
Outline: (§1)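 Antiviral screen in cell culture (HeLa, HEL, E6SM or Vero, per line). IC50 is the concentration that reduces virus-induced cytopathogenicity by 50%.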

E6SM [7] = test: Cytotoxic activity against TK-HSV-1 (B2006) virus in E6SM Cells; assay type: functional; conditions: Homo sapiens
Vero [8] = test: Cytotoxic activity against forest virus in Vero Cells; assay type: functional; conditions: Chlorocebus sabaeus; outline: as §1
Vero [9] = test: Cytotoxic activity against Reo-1 virus in Vero Cells; assay type: functional; conditions: Chlorocebus sabaeus
E6SM [10] = test: Cytotoxic activity against VSV virus in E6SM Cells; assay type: functional; conditions: Homo sapiens; outline: as §1
HeLa [11] = test: Cytotoxic activity against Coxsackie B4 virus in HeLa Cells; assay type: functional; conditions: Homo sapiens
HEL [12] = test: Cytotoxic activity against cell growth in HEL Cells; assay type: functional; conditions: Homo sapiens
Outline: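 HEL cell cultures. CC50 is the concentration that reduces cell growth by 50%.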

HEL [13] = test: Cytotoxic activity against VZV (YS) virus in HEL Cells; assay type: functional; conditions: Homo sapiens
E6SM [14] = test: Cytotoxic activity against vaccinia virus in E6SM Cells; assay type: functional; conditions: Homo sapiens; outline: as §1
HEL [15] = test: Cytotoxic activity against TK-VZV (07/1) virus in HEL Cells; assay type: functional; conditions: Homo sapiens
E6SM [16] = test: Cytotoxic activity against cell morphology in E6SM Cells; assay type: functional; conditions: Homo sapiens
Outline: (§2)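 Host cells under the conditions of the antiviral assays (E6SM, HeLa or Vero, per line). Cytotoxic concentration is the one causing microscopic alteration of normal cell morphology in about 50% of cells.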

HeLa [17] = test: Cytotoxic activity against VZV virus in HeLa Cells; assay type: functional; conditions: Homo sapiens
HeLa [18] = test: Cytotoxic activity against cell morphology in HeLa Cells; assay type: functional; conditions: Homo sapiens; outline: as §2
Vero [19] = test: Cytotoxic activity against Tacaribe virus in Vero Cells; assay type: functional; conditions: Chlorocebus sabaeus; outline: as §1
Vero [20] = test: Cytotoxic activity against PV-3 virus in Vero Cells; assay type: functional; conditions: Chlorocebus sabaeus
E6SM [21] = test: Cytotoxic activity against HSV-1(KOS) virus in E6SM Cells; assay type: functional; conditions: Homo sapiens; outline: as §1
E6SM [22] = test: Cytotoxic activity against HSV-2 (G) virus in E6SM Cells; assay type: functional; conditions: Homo sapiens
Vero [23] = test: Cytotoxic activity against Junin virus in Vero Cells; assay type: functional; conditions: Chlorocebus sabaeus; outline: as §1
HEL [24] = test: Cytotoxic activity against TK-VZV (YS/R) virus in HEL Cells; assay type: functional; conditions: Homo sapiens
HEL [25] = test: Cytotoxic activity against HCMV (AD-169) virus in HEL Cells; assay type: functional; conditions: Homo sapiens
Vero [26] = test: Cytotoxic activity against cell morphology in Vero Cells; assay type: functional; conditions: Chlorocebus sabaeus; outline: as §2
HEL [27] = test: Cytotoxic activity against VZV (OKA) virus in HEL Cells; assay type: functional; conditions: Homo sapiens; outline: as §1
[28] = Inhibitory activity against S-adenosyl-L-homocysteine hydrolase from rabbit erythrocytes

SMILES	IC50 (Vero [1])	CC50 (Vero [2])	IC50 (Vero [3])	CC50 (Vero [4])	CC50 (HEL [5])	CC50 (HeLa [6])	CC50 (E6SM [7])	CC50 (Vero [8])	CC50 (Vero [9])	CC50 (E6SM [10])	CC50 (HeLa [11])	CC50 (HEL [12])	CC50 (HEL [13])	CC50 (E6SM [14])	CC50 (HEL [15])	CC50 (E6SM [16])	CC50 (HeLa [17])	CC50 (HeLa [18])	CC50 (Vero [19])	CC50 (Vero [20])	other results
Nc1nc(O)c2ncn([C@@H]3C=C(CCO)[C@@H](O)[C@H]3O)c2n1	> 25 µg/mL	> 500 µg/mL	> 500 µg/mL	–	–	–	–	–	–	–	–	–	–	–	–	–	–	–	–	–	–
Nc1ncnc2c1ncn2[C@@H]1C=C(CO)[C@@H](O)[C@H]1O [NEOPLANOCIN A]	0.74 µg/mL (≈ 2.81 µM)	152 µg/mL (≈ 577 µM)	1 µg/mL (≈ 3.8 µM)	> 10 µg/mL	0.4 µg/mL (≈ 1.52 µM)	> 40 µg/mL	40 µg/mL (≈ 152 µM)	> 10 µg/mL	4 µg/mL (≈ 15.2 µM)	7 µg/mL (≈ 26.6 µM)	> 40 µg/mL	> 20 µg/mL	9 µg/mL (≈ 34.2 µM)	0.7 µg/mL (≈ 2.66 µM)	10 µg/mL (≈ 38 µM)	70 µg/mL (≈ 266 µM)	2 µg/mL (≈ 7.6 µM)	> 40 µg/mL	2 µg/mL (≈ 7.6 µM)	2 µg/mL (≈ 7.6 µM)	CC50 (E6SM [21]): > 70 µg/mL; CC50 (E6SM [22]): > 70 µg/mL; CC50 (Vero [23]): 0.5 µg/mL (≈ 1.9 µM); CC50 (HEL [24]): 7 µg/mL (≈ 26.6 µM); CC50 (HEL [25]): 0.3 µg/mL (≈ 1.14 µM); CC50 (Vero [26]): > 10 µg/mL; CC50 (HEL [27]): 15 µg/mL (≈ 57 µM); IC50 [28]: 0.004 µg/mL (≈ 0.0152 µM)
Cc1cn([C@@H]2C=C(CCO)[C@@H](O)[C@H]2O)c(=O)[nH]c1=O	> 25 µg/mL	> 500 µg/mL	> 500 µg/mL	–	–	–	–	–	–	–	–	–	–	–	–	–	–	–	–	–	–
Nc1ncnc2c1ncn2[C@@H]1C=C(CCO)[C@@H](O)[C@H]1O	0.35 µg/mL (≈ 1.26 µM)	> 500 µg/mL	1 µg/mL (≈ 3.61 µM)	> 400 µg/mL	0.5 µg/mL (≈ 1.8 µM)	> 200 µg/mL	> 400 µg/mL	> 400 µg/mL	70 µg/mL (≈ 252 µM)	1 µg/mL (≈ 3.61 µM)	> 200 µg/mL	> 50 µg/mL	> 50 µg/mL	0.1 µg/mL (≈ 0.361 µM)	> 50 µg/mL	> 400 µg/mL	0.7 µg/mL (≈ 2.52 µM)	> 400 µg/mL	20 µg/mL (≈ 72.1 µM)	2 µg/mL (≈ 7.21 µM)	CC50 (E6SM [21]): > 400 µg/mL; CC50 (E6SM [22]): > 400 µg/mL; CC50 (Vero [23]): 5 µg/mL (≈ 18 µM); CC50 (HEL [24]): > 50 µg/mL; CC50 (HEL [25]): 0.15 µg/mL (≈ 0.541 µM); CC50 (Vero [26]): > 400 µg/mL; CC50 (HEL [27]): > 50 µg/mL
Nc1ccn([C@@H]2C=C(CCO)[C@@H](O)[C@H]2O)c(=O)n1	> 25 µg/mL	> 500 µg/mL	> 500 µg/mL	–	–	–	–	–	–	–	–	–	–	–	–	–	–	–	–	–	–
Nc1nccc2c1ncn2[C@@H]1C=C(CCO)[C@@H](O)[C@H]1O	> 25 µg/mL	> 500 µg/mL	3.9 µg/mL (≈ 14.1 µM)	–	–	–	–	–	–	–	–	–	–	–	–	–	–	–	–	–	–
